Source: PubChem (The Scripps Research Institute Molecular Screening Center)
Tn6 DDE FP: DD(E)-Tn6 binding inhibition, primary FP screen; 370,000 compounds, 0.21% hits; AID 720509; Fibrin DD(E) TRITC-Tn6 fluorescence polarization displacement; inhibition, % at 8.3 µM; P02675;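 active = inhibition above a per-campaign cutoff: mean of compounds within control limits plus 3 SD, cut at about 15% in these data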;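 note: 0% = median of all compound wells on the plate and 100% = blocking peptide control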
HTRA1 inh: HTRA1 (human) protease inhibition; Q92743; recombinant HTRA1, FP-rhodamine activity-based probe, fluorescence polarization; inhibition, % at 5.96 µM; 340,000 compounds, 0.5% hits; in the data active = inhibition above about 36%;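 note: 0% = enzyme with DMSO and 100% = wells lacking enzyme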
SIAE primary: inhibitors of human sialic acid acetylesterase SIAE; Q9HAT2; SIAE FP-Rh probe binding, fluorescence polarization; inhibition, % at 9.66 µM; 370,000 compounds, 0.69% hits; AID 1053197;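 active = inhibition above a cutoff: mean of compounds within the control limits plus 3 SD of those, cut at about 17% in these data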;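 note: 0% = plate median of compound wells and 100% = probe without SIAE protein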
Target sequence (Q9HAT2 whole entry, looked up): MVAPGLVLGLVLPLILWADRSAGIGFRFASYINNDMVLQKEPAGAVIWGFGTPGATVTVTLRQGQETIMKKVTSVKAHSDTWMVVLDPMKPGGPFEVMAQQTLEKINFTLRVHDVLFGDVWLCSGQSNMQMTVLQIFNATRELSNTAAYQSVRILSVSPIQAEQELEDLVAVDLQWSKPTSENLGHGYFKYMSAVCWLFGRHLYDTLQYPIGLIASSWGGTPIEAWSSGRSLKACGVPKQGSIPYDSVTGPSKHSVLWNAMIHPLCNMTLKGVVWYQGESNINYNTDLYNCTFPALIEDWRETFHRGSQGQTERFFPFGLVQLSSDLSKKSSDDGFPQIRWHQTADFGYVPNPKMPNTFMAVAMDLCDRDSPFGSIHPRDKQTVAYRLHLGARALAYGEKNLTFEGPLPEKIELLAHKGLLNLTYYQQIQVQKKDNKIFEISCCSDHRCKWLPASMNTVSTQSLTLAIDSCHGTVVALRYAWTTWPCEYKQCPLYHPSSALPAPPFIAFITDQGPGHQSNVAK
DDE Tn7 FP inh: inhibitors of Tn7 peptide binding to human fibrin DD(E); P02675; FP displacement of FITC-Tn7 peptide from fibrin DD(E); 0% = median of compound wells per plate; inhibition, % at 8.3 µM; 370,000 compounds, 0.13% hits; AID 720508;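 active = inhibition above the mean of compounds falling within the control limits plus 3 SD of them, cut at about 14% in these data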;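 note: 0% = plate median of compound wells and 100% = 10 µM Aha-Tn7 peptide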
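Measure: % inhibition scaled between sample-field median and high-control FP; Test system: human fibrin DD(E); Quantity: 2 µM final DD(E) protein; Doses: one dose, 8.3 µM nominal; Schedule: compound with protein 10 min, then 3 h after probe, room temperature; Detection: fluorescence polarization; Medium: Tris buffer with calcium and detergent, pH 7.8.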
ABHD4 inh: ABHD4 (mouse) inhibition, primary FP screen. Q8VD66. purified mABHD4, FP-Rh probe fluorescence polarization. inhibition, % at 8.92 µM. 370,000 compounds, 0.54% hits;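 active = inhibition exceeding the mean over every tested compound plus 3 SD, cut at about 30% in these data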;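 note: 0% = plate median of compound wells and 100% = S159A mutant with DMSO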
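Assay system: Wild-type mouse ABHD4 protein | Medium: HEPES pH 7.0 buffer, 150 mM NaCl, 0.01% Pluronic F-127 | Incubation: Enzyme–compound pre-incubation 45 min, then probe 60 min, both 25 °C | Technique: Fluorescence polarization with parallel and perpendicular emission, 525/598 nm | Evaluation: % inhibition of FP-Rh probe binding versus controls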
TCR-CD3 inh: human TCR-CD3 binding inhibition | TAMRA-labeled TCR probe fluorescence, biochemical | inhibition, % at 9.4 µM | 360,000 compounds, 0.37% hits; in the data active = inhibition above about 19%;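 note: recombinant mutant TCR 2C K166C tagged with TAMRA read by polarization; 0% = receptor in buffer alone and 100% = receptor with positive control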
SIAE inh conf: confirmation of human SIAE inhibitors | 2,300 compounds, 13% hits | AID 1117263 | inhibition, % at 9.66 µM | SIAE FP-Rh activity-based probe, fluorescence polarization | shares compounds with SIAE primary;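 active = mean inhibition of the replicates above the hit cutoff set in the primary screen, cut at about 17% in these data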;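 note: 0% = SIAE with DMSO and probe and 100% = probe without SIAE; inhibitors lower polarization as more probe stays unbound to SIAE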
An asterisk follows results filed as active; nt = not tested or not shown. Most compounds without a hit are left out; they make up all but 1.8% or so of the library.

SMILES | Tn6 DDE FP | HTRA1 inh | SIAE primary | DDE Tn7 FP inh | ABHD4 inh | TCR-CD3 inh | SIAE inh conf
COc1ccc(-c2csc3ncnc(N4CCN(S(=O)(=O)c5ccc(C)c(C)c5)CC4)c23)cc1 | -8.3 | -6.7 | 18.3* | -1.2 | 0.0 | -4.8 | -1.8
CCOC(=O)c1c(C)[nH]c(O)c1C=Nc1ccccc1 | -0.5 | 16.1 | 22.1* | -2.8 | 4.4 | 5.5 | 2.7
COc1ccc(C(C)(C)C)cc1NC(=O)c1ccc2ncsc2c1 | 3.0 | -39.7 | -11.6 | 3.2 | -11.8 | 10.4 | nt
COc1ccccc1C1=NOC(Cn2c(NCC3CCCO3)nc3c2c(=O)n(C)c(=O)n3C)C1 (stereo not drawn) | 2.3 | 2.6 | 17.4* | 2.4 | -6.3 | 2.9 | -0.3
O=C(/C=C/c1ccc([N+](=O)[O-])cc1)c1ccco1 | -2.6 | -0.1 | -3.3 | 2.9 | -1.6 | 4.1 | nt
CCOc1ccc(OCCOC(=O)CN(C)S(=O)(=O)c2ccc(NC(C)=O)cc2)cc1 | 4.0 | -5.2 | 20.1* | -1.8 | 1.8 | 0.6 | -5.2
O=C1Nc2ccc(Br)cc2/C1=C/C(=O)c1ccc2c(c1)OCO2 | -6.4 | -26.6 | 18.9* | 6.9 | 7.3 | 9.8 | 1.5
Cn1c(=O)c2c(SCC(=O)Nc3ccccc3F)nc(-c3ccccc3F)nc2n(C)c1=O | 6.0 | 8.9 | 22.6* | -3.0 | -2.1 | 3.1 | 1.1
Nc1[nH]c(C(=O)c2ccc(Br)cc2)c(-c2ccc(Cl)cc2Cl)c1C(=O)NCCc1c[nH]c2ccccc12 | -6.9 | nt | 12.8 | 10.4 | 16.1 | -10.8 | nt
COc1ccccc1Nc1nnc(SCC(=O)NC2CCCC2)s1 | 4.6 | -10.0 | 4.7 | -2.0 | 2.5 | 2.0 | nt
O=C(CCS(=O)(=O)c1cc2c(cc1Br)CCN2C(=O)C1CC1)N1CCN(c2ccccn2)CC1 | 3.4 | nt | -3.5 | -3.0 | -0.1 | nt | nt
O=C(NNC(=S)Nc1ccc(Cl)cc1Cl)c1cccnc1 | 10.9 | -2.7 | 20.1* | 4.1 | 10.3 | -3.0 | 2.1
c1ccc(CSC2=NNC(c3ccccn3)S2)cc1 (stereo not drawn) | -6.8 | 17.8 | 6.7 | 3.9 | 18.0 | -6.2 | nt
COc1cccc(C(=O)/C=C/Nc2cc(C)ccc2O)c1 | 6.5 | 5.3 | 22.8* | 1.6 | 7.4 | 2.1 | -4.1
O=C1C2CC=CCC2C(=O)N1c1ccc(NCCc2ccccc2F)c([N+](=O)[O-])c1 (stereo not drawn) | -1.9 | -0.6 | 17.1* | -1.7 | -0.8 | 6.5 | 1.9
CC1(C)CCC(=O)N2CC[C@H]3c4cc5ccccc5nc4C[C@@H]1[C@H]32 | -12.0 | -4.2 | 6.5 | -1.6 | 8.6 | -3.2 | nt
O=P(Cc1cccc2ccccc12)(c1ccccc1)c1ccccc1 | -4.3 | -15.4 | -2.2 | -3.7 | -1.7 | -4.5 | nt
Cc1ccccc1NC(=S)NCc1ccc2c(c1)OCO2 | 3.7 | 4.4 | 2.1 | -2.4 | 2.0 | 8.7 | nt
COc1cc(OC)cc(C(=O)N2CC(=O)Nc3ccccc32)c1 | -6.6 | 8.9 | 0.7 | 3.4 | 0.9 | 4.4 | nt
Cc1cccc(-c2c3c(=O)n(C)c(=O)n(C)c3cn2CC2CCCO2)c1 (stereo not drawn) | -1.2 | 3.0 | 18.6* | -3.4 | -1.6 | 2.6 | -2.8
C#CCn1c2ccccc2c(=O)n1CCOc1ccccc1OC | -3.5 | nt | 3.6 | 9.3 | 2.0 | -1.1 | nt
CC(C)N(Cc1nc2ccccc2c(=O)[nH]1)C(=O)c1ccc(NC(=O)CSc2nnnn2C)cc1 | -5.7 | -4.2 | 17.5* | 1.6 | -0.2 | -2.0 | -3.5
COC(=O)c1cc(OC)c(OC)cc1NC(=O)c1csc(C)c1 | 6.9 | -4.5 | -7.7 | 7.2 | -5.6 | -1.3 | nt
CC(=O)c1cc(-c2ccc(Oc3ccccc3)cc2)c(=O)n2c1CCC2 | 4.4 | nt | -1.1 | 5.0 | -2.0 | nt | nt
O=[N+]([O-])c1ccc(O)c(-c2nc(-c3ccccc3)c(-c3cccs3)[nH]2)c1 | 2.0 | 2.5 | 17.1* | -1.5 | -0.3 | 3.7 | 6.6
CCC(=O)NC(c1ccco1)c1cc(Br)c2cccnc2c1O (stereo not drawn) | 0.5 | nt | 18.8* | 0.8 | 19.9 | -2.3 | 10.6
